# M5 ag: CHRM5 agonism in calcium assay; activation, % at 3 µM; hit rate 0.19% among 360,000; CHO-K1 hM5 cells, Fluo-8 calcium fluorescence; 0% DMSO wells, 100% maximal acetylcholine response; P08912;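 active = activation above the run's mean over test compounds plus 3 SD, cut at about 23% in these data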;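 also: signal is peak over basal fluorescence ratio across the kinetic read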
# Target sequence (P08912 whole entry, looked up): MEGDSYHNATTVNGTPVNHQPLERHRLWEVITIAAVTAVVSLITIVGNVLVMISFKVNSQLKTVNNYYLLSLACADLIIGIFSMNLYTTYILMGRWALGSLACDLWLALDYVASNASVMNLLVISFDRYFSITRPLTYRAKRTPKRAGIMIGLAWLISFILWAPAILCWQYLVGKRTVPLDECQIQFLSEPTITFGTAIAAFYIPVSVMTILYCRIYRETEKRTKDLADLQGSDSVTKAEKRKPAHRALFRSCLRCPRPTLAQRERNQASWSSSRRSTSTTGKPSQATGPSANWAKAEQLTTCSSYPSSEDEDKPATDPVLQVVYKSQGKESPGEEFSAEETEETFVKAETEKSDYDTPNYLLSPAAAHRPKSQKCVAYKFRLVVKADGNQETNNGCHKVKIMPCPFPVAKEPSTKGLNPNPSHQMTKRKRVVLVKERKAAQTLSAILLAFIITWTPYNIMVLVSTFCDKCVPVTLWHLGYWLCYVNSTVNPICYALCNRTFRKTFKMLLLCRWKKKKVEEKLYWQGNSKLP
# CHRM5 antagonist: CHRM5 antagonism in calcium assay. P08912. CHO-hM5 cells, Fluo-8 calcium fluorescence, ACh EC80. inhibition, % at 3 µM. hit rate 0.59% among 360,000;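 active = inhibition above a per-plate cutoff, the mean of that plate's test compounds plus 3 SD, cut at about 27% in these data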;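 also: 0% = acetylcholine EC80 with DMSO and 100% = DMSO without agonist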
# M5 PAM: positive allosteric modulators of human muscarinic M5 receptor | CHO-K1 hM5, Fluo-8 calcium, ACh EC20 PAM; 0% = ACh EC20, 100% = ACh EC100 | hit rate 0.3% among 360,000 | P08912 | activation, % at 3 µM;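 active = activation above the run cutoff, the mean activation of all test compounds plus 3 SD, cut at about 18% in these data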
#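 Probe or stimulus: acetylcholine, EC20 level; Assay system: human M5 receptor in CHO-K1 cells; Schedule: compound preincubation 140 s before EC20 acetylcholine addition; Technique: intracellular calcium via Fluo-8 fluorescence; Dosing: single-point, 3 µM nominal; Read-out basis: percent activation from peak-over-basal fluorescence ratio, scaled EC20-to-EC100 acetylcholine; Repeats: one well per compound, no replicates.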
# CHRM1 PAM: human CHRM1 positive allosteric modulation; P11229; CHO-K1 hM1, Fluo-8 calcium fluorescence, ACh EC20; 0% = ACh EC20, 100% = maximal ACh; activation, % at 3 µM; hit rate 0.088% among 360,000; AID 588819; in the data active = activation above about 19%, passing the limit was not always enough
# CHRM1 agonist: human M1 muscarinic receptor agonism; P11229; CHO-K1 hM1, Fluo-8 calcium fluorescence, agonist mode; 0% DMSO, 100% acetylcholine EC100; activation, % at 3 µM; hit rate 0.33% among 360,000; AID 588814;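 active = activation above the run's mean compound activation plus 3 SD, cut at about 16% in these data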;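 also: peak over basal fluorescence ratio within a 140 s kinetic read after compound addition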
# CHRM1 antagonist: blocks human M1 muscarinic receptor | CHO-K1 hM1, Fluo-8 calcium fluorescence, ACh EC80 antagonist | hit rate 1.3% among 360,000 | inhibition, % at 3 µM | P11229;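 active = percent inhibition above its own plate's cutoff, namely the mean of that plate's compound wells plus 3 SD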;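 also: peak over basal fluorescence ratio during 140 s after agonist addition; 0% = ACh EC80 plus DMSO and 100% = DMSO alone without agonist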
# * marks the source's active call; other numbers are inactive results; · = no result shown. The list is not random: actives were taken first. Their share in the collection is about 2%.
SMILES,M5 ag,CHRM5 antagonist,M5 PAM,CHRM1 PAM,CHRM1 agonist,CHRM1 antagonist
CS(=O)CSc1nc2c(cc1C#N)CCCC2 (centres undefined),-4,22,-24,-36,-12,95*
O=C(CNC(=O)c1nc[nH]c1C(=O)NCC(=O)OCc1ccccc1)OCc1ccccc1,6,21,-26,-14,-3,31
Cc1cc(/C=N/n2cnnc2)c(C)n1-c1ccc(OCc2ccccc2F)cc1,-1,29*,-21,-27,-9,45*
CCCCCC(=O)Nc1cccc(C2=NOC3(C2)C[C@H](C(N)=O)N(C(=O)c2ccccc2C(=O)c2ccccc2)C3)c1 (some centres undefined),2,4,4,6,-6,-5
COc1ccccc1C(CNC(=O)c1cccc(S(=O)(=O)Nc2ccc(C)cc2)c1)N(C)C (centres undefined),-7,99*,-14,-24,-5,99*
C[N+](C)(C)CC(=O)N/N=C/c1c2ccccc2cc2ccccc12,32*,19,-12,7,7,-6
CCc1ccc(C2C(C(=O)O)c3ccccc3C(=O)N2C)cc1 (centres undefined),1,-6,5,-2,-6,-2
CCOC(=O)N1CCN(Cc2nc3cc(NC(=O)c4cccs4)ccc3n2C)CC1,-3,-5,6,-16,-6,26*
COc1ccc2cc1Oc1ccc(cc1)C[C@H]1c3c(cc4c(c3Oc3cc5c(cc3OC)CCN(C)[C@@H]5C2)OCO4)CCN1C,0,3,-6,-6,-7,-32
CCCCCC(=O)N1C[C@@H](n2cc(COC(=O)c3ccccc3)nn2)[C@H](O)C[C@@H]1c1ccc(C)cc1,-2,-6,-4,3,-5,-9
CNC(=O)c1cn2c3c(ccc(Cl)c3c1=O)OC(C)C2 (centres undefined),-2,6,-4,0,-4,-9
N#CCC(=O)Nc1ccc(C(=O)NCC2(N3CCOCC3)CCCCC2)cc1,-3,8,-1,3,-7,-6
N#C/C(=C(/O)CN1CCOCC1)c1nc(-c2ccccc2)cs1,2,7,-3,2,0,-7
CC1CN(C(=O)CSc2nnc(-c3ccccc3)o2)CC(C)O1 (centres undefined),-2,-3,22*,8,-3,-9
CCc1cc(=O)oc2cc(OCC(=O)O)c(Cl)cc12,-9,-8,20*,11,-2,-17
CC(=O)c1cn(CCOc2ccccc2C)c2ccccc12,8,29*,-16,-12,1,33*
Cc1csc2c(N3CCN(C(=S)Nc4ccc(C(F)(F)F)cc4)CC3)ncnc12,4,30*,-22,-4,4,22
c1ccc(CNc2nc(NCc3ccccc3)c3ccccc3n2)cc1,10,39*,-21,-16,6,33
Cc1cccc2cc(CN(CCN(C)C)C(=S)Nc3ccccc3)c(=O)[nH]c12,11,-8,24*,8,-8,-8
COCC1CCCCN1C(=O)c1cc(COc2ccc3ncccc3c2)on1 (centres undefined),7,39*,-14,-16,6,55*
CCCCCCCCN1C(=O)[C@H](CC(=O)N2CCOCC2)C[C@@]2(C(=O)OC)CCCCC=C12,1,3,-3,·,·,·
OCC1(Cc2ccccc2F)CCCN(CCc2ccccc2)C1 (centres undefined),-8,5,-8,-25,-10,31*
CCC(C(=O)Nc1ccc(C)cc1)c1ccccc1 (centres undefined),-2,7,-2,-2,-3,8
CC(=O)c1ccc(S(=O)(=O)N2CCN(C(=O)c3ccc(-n4nc(C)c(Cl)c4C)cc3)CC2)cc1,-1,5,-1,8,1,-4
CCCS(=O)(=O)NC(=O)C1(C)CCN(C(=O)c2cccs2)C1 (centres undefined),1,-2,3,3,-1,-5
SMILES,M5 ag,CHRM5 antagonist,M5 PAM,CHRM1 PAM,CHRM1 agonist,CHRM1 antagonist
N#C/C(=C\c1ccc(N2CCOCC2)o1)C(=O)NCCc1ccccc1,47*,16,-23,-17,21*,9
COc1ccc2c(c1)-c1c(sn(-c3ccc(OC)c(OC)c3)c1=S)C(C)(C)N2,-15,8,-30,-17,-6,27*
O=C(C[C@@H]1CC[C@H](NS(=O)(=O)c2ccccc2F)[C@@H](CO)O1)NCCCN1CCOCC1,1,-3,-1,·,·,·
CCOC(=O)N1CCN(c2cc(=O)n(-c3ccccc3C)c(=O)[nH]2)CC1,7,-6,3,5,-1,0
COc1c(O)cc2c(c1O)[C@@H]1OC(CO)C(O)C(O)[C@H]1OC2=O (some centres undefined),11,6,-2,-2,7,-25
O=C(NCCN1CCOCC1)c1ccc2c(c1)N(Cc1ccccc1)C(=O)c1ccccc1S2,-4,-9,7,-1,-2,10
Cc1ccc(N2CCN(C(=O)C(=O)c3cccc([N+](=O)[O-])c3)CC2)cc1,-1,1,-6,·,·,·
Cc1ccc(NC(=O)C2(C)CCN2C(=O)Cc2ccc(-c3ccccc3)cc2)cc1 (centres undefined),4,22,-8,-15,19*,20
COc1ccc(OCCCC(=O)OCC(=O)Nc2sccc2C(N)=O)cc1,4,21,-32,-13,2,22
COc1cc(C2CC(=O)NC3=C2C(=O)CC(C)(C)C3)cc(OC)c1O (centres undefined),-1,27*,8,-2,2,0
O=C(O)c1ccccc1CSc1nc2ccccc2[nH]1,-4,5,-1,5,-4,-1
Cn1c(SCCN2CCCC2)nnc1C1CCN(S(=O)(=O)c2ccc(F)cc2)CC1,-7,4,-1,-24,-12,33*
OC(C#CCN1CCCCC1)(c1ccccc1)c1ccccc1,-21,100*,-36,-26,-8,100*
C=CCn1c(SCC(=O)Nc2cccnc2Cl)nnc1-c1ccccc1F,1,3,-4,2,-5,-5
CCCCN1C(=O)C(CC(=O)NCc2cccc3ccccc23)CC(C(=O)N2CCOCC2)=C1C (centres undefined),-1,8,-2,5,-2,-9
C=CCOc1ccccc1CN1CCC(Cc2ccccc2)CC1,-13,11,-9,-15,-8,19
COc1cc(/C=C2/C(=O)NN(c3ccc(Cl)cc3)C2=O)cc(Br)c1O,6,-4,20*,17,-1,-23
